Measured values: ChEMBL document CHEMBL1148788 (J Med Chem, 2007)
Where “and” joins values, the source holds several entries; their conditions need not be identical. Identical values can stand only once. Calls of active or inactive are those of the source. The calls are words filed in the database; no cut-off is given here.

How the values were obtained:
[1] = Displacement of [3H]methyllycaconitine from chimeric alpha-7nAChR W55A mutant /5HT3A receptor in tsA201 cells; assay type: cell-based, Homo sapiens
Outline: (§1)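 tsA-201 cells transiently transfected with 4 µg WT or mutant α7/5-HT3A chimera and assayed 2 days later. Membranes washed twice at 50000g in 50 mM Tris-HCl pH 7.2. Incubated with 0.5 nM [3H]MLA and compound for 2.5 h at room temperature with shaking; nonspecific binding with 5 mM (S)-nicotine. PEI-soaked GF/C filtration, scintillation counting. Ki derived; duplicate, 3–7 experiments.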

[2] = Displacement of [3H]methyllycaconitine from chimeric alpha7nAChR W55Y mutant/5HT3A receptor in tsA201 cells; assay type: cell-based, Homo sapiens; outline: as §1
[3] = target: Neuronal acetylcholine receptor; alpha4/beta4 (Rattus norvegicus, UniProt P09483+P12392); test: Displacement of [3H]epibatidine from recombinant rat alpha-4-beta-4 nAChr in HEK293 cell line; assay type: cell-based
Chain of Neuronal acetylcholine receptor; alpha4/beta4 (P09483 whole entry): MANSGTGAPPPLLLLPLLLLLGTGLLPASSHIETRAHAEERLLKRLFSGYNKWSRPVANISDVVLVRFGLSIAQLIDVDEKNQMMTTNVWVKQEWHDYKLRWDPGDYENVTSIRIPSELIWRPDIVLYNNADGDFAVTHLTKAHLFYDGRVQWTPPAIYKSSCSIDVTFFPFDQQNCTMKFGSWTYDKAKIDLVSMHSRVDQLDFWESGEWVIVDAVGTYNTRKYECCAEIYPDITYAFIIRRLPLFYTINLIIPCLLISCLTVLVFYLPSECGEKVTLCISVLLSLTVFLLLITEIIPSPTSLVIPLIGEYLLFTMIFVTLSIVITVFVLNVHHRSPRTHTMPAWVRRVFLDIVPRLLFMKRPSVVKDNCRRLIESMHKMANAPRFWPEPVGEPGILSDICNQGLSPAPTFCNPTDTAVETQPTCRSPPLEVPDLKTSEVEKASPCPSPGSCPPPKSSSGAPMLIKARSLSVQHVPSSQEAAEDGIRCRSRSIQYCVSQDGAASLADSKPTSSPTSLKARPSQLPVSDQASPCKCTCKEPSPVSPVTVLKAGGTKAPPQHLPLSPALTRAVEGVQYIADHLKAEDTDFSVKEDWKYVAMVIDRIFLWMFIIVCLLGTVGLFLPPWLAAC
Chain of Neuronal acetylcholine receptor; alpha4/beta4 (P12392 whole entry): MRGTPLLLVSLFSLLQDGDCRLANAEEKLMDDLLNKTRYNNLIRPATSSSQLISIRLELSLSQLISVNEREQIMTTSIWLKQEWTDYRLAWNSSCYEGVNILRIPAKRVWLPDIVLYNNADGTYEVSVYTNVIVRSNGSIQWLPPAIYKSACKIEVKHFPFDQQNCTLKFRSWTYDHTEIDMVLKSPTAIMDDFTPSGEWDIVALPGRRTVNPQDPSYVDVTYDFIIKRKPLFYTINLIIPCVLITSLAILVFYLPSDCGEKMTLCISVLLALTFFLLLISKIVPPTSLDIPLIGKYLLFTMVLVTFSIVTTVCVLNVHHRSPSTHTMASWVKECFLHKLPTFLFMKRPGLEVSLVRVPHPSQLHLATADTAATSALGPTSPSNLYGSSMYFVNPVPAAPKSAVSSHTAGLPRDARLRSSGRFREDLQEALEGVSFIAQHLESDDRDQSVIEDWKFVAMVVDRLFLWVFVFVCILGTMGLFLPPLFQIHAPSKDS

[4] = target: Neuronal acetylcholine receptor; alpha4/beta2 (Rattus norvegicus, UniProt P09483+P12390); test: Displacement of [3H]epibatidine from rat recombinant alpha-4-beta-2 nAChR in HEK293 cell line; assay type: cell-based
Chain of Neuronal acetylcholine receptor; alpha4/beta2 (P09483 whole entry): as the sequence (P09483 whole entry) above
Chain of Neuronal acetylcholine receptor; alpha4/beta2 (P12390 whole entry): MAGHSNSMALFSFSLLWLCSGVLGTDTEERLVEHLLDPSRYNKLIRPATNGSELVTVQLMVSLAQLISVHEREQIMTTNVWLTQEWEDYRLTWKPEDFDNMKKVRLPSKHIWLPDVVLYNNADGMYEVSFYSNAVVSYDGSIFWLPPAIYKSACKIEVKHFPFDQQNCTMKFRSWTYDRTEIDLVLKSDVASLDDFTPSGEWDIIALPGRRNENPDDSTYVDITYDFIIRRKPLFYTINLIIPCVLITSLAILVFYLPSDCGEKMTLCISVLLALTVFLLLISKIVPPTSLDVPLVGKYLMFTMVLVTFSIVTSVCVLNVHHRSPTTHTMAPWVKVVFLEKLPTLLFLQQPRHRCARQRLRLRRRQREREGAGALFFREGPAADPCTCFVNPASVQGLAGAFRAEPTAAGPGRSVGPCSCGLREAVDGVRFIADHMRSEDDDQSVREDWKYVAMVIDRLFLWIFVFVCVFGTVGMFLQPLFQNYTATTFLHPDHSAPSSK

[5] = Displacement of [3H]methyllycaconitine from chimeric alpha7nAChR R79A mutant/5HT3A receptor R79A mutant in tsA201 cells; assay type: cell-based, Homo sapiens; outline: as §1
[6] = Displacement of [3H]methyllycaconitine from chimeric alpha-7nAChR D197A mutant/5HT3A receptor in tsA201 cells; assay type: cell-based, Homo sapiens; outline: as §1
[7] = Displacement of [3H]methyllycaconitine from chimeric alpha7nAChR Y195A mutant/5HT3A receptor in tsA201 cells; assay type: cell-based, Homo sapiens; outline: as §1
[8] = Displacement of [3H]methyllycaconitine from chimeric alpha-7nAChR N107A mutant/5HT3A receptor in tsA201 cells; assay type: cell-based, Homo sapiens; outline: as §1
tsA201 [9] = test: Displacement of [3H]methyllycaconitine from chimeric alpha-7nAChR W149A mutant/5HT3A receptor in tsA201 cells; assay type: cell-based; conditions: Homo sapiens; outline: as §1
cells = assay type: functional, cell-based; conditions: Homo sapiens, HEK293
[10] = Antagonist activity at human alpha-7 nAChR Y188A mutant coexpressed with human Ric3 in tsA201 cells by FMP assay; assay type: functional, cell-based
[11] = target: T1, Neuronal acetylcholine receptor; alpha3/beta4 (Rattus norvegicus, UniProt P04757+P12392); test: Displacement of [3H]epibatidine from recombinant rat alpha-3-beta-4 nAChr in HEK293 cell line; assay type: cell-based
T1 sequence (P04757 whole entry): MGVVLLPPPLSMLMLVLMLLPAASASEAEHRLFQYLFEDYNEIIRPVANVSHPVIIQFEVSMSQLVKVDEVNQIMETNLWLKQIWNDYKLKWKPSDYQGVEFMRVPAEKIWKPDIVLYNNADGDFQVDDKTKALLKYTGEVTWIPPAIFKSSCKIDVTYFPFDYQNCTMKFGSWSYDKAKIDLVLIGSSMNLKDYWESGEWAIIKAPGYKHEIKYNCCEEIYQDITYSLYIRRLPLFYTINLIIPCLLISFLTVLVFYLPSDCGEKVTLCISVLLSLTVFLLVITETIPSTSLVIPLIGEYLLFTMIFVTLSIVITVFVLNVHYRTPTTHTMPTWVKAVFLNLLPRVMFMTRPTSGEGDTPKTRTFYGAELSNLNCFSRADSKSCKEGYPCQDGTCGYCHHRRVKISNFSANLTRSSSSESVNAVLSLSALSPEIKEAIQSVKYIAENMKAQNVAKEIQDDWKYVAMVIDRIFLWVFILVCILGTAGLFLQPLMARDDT
T1 sequence (P12392 whole entry): as the sequence (P12392 whole entry) above

[12] = Antagonist activity at human alpha7nAChR Y93A mutant co-expressed with human Ric3 in tsA201 cells by FMP assay; assay type: functional, cell-based
[13] = Antagonist activity at human alpha7 nAChR W149Y mutant co-expressed with human Ric3 in tsA201 cells by FMP assay; assay type: functional, cell-based
[14] = Displacement of [3H]methyllycaconitine from chimeric alpha-7nAChR K145R mutant /5HT3A receptor in tsA201 cells; assay type: cell-based, Homo sapiens; outline: as §1
tsA201 [15] = test: Displacement of [3H]methyllycaconitine from chimeric alpha-7nAChR W55A/Y195A mutant /5HT3A receptor in tsA201 cells; assay type: cell-based; conditions: Homo sapiens; outline: as §1
[16] = Displacement of [3H]methyllycaconitine from chimeric alpha-7nAChR S148A mutant /5HT3A receptor in tsA201 cells; assay type: cell-based, Homo sapiens; outline: as §1
[17] = target: T2, Neuronal acetylcholine receptor subunit alpha-7 (Homo sapiens, UniProt P36544)
Target sequence in this assay (P36544 whole entry): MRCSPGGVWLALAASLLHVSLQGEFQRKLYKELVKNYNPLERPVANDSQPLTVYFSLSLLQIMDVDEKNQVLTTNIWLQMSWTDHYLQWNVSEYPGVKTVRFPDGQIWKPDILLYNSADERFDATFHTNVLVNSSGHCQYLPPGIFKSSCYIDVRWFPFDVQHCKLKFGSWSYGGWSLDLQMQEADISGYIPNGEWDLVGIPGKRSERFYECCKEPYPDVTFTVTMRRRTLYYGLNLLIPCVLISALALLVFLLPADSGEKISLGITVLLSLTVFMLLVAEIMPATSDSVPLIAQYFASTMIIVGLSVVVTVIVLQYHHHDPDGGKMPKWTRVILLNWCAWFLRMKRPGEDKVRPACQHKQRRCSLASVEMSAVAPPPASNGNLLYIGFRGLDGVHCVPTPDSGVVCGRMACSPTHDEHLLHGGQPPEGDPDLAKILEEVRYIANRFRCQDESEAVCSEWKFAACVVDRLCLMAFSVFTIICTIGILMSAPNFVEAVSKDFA

tsA201 [18] = test: Displacement of [3H]methyllycaconitine from chimeric alpha-7nAChR W149Y mutant/5HT3A receptor W149Y mutant in tsA201 cells; assay type: cell-based; conditions: Homo sapiens; outline: as §1
[19] = target: T2, Neuronal acetylcholine receptor subunit alpha-7; test: Displacement of [3H]methyllycaconitine from chimeric alpha7nAChR/5HT3A in tsA201 cells; assay type: cell-based
Target sequence in this assay (P36544 23-502 limits assumed): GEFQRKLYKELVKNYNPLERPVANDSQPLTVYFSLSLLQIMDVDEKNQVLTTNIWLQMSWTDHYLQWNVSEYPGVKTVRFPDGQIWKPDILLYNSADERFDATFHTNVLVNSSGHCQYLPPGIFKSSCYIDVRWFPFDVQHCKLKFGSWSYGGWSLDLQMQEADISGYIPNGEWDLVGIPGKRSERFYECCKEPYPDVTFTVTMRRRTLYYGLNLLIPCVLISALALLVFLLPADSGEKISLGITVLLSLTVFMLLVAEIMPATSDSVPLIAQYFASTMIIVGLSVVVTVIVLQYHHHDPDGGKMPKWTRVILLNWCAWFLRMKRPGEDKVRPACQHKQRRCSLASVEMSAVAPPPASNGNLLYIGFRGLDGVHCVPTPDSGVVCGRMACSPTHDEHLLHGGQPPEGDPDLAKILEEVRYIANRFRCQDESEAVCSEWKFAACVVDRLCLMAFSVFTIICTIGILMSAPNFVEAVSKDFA

[20] = target: T2, Neuronal acetylcholine receptor subunit alpha-7; test: Displacement of [3H]methyllycaconitine from human alpha-7 in tsA201 cells coexpressed with 5HT3A receptor; assay type: cell-based
Target sequence in this assay (P36544 whole entry): as the sequence (P36544 whole entry) above

[21] = target: T3, 5-hydroxytryptamine receptor 3A (Homo sapiens, UniProt P46098); test: Antagonist activity at human 5HT3A receptor expressed in HEK293 cells by FMP assay; assay type: functional, cell-based; conditions: read-out: IC50
T3 sequence (P46098 whole entry): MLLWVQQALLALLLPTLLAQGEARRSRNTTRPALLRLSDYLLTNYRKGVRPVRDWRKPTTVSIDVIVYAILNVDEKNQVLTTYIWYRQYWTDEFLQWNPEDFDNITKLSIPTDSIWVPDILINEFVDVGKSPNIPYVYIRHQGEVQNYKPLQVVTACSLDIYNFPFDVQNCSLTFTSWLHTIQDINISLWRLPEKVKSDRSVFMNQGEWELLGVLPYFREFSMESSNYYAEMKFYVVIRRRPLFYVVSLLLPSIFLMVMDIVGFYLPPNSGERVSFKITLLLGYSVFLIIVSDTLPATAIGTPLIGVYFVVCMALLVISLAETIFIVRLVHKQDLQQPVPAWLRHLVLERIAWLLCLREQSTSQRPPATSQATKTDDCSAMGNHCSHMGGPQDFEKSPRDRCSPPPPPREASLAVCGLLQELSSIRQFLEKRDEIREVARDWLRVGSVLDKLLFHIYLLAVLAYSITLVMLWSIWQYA

[22] = Displacement of [3H]methyllycaconitine from chimeric alpha7nAChR K145A mutant/5HT3A receptor in tsA201 cells; assay type: cell-based, Homo sapiens; outline: as §1
[23] = target: T1, Neuronal acetylcholine receptor; alpha3/beta4; test: Antagonist activity at rat alpha3beta4 nAChR expressed in HEK293 cells by FMP assay; assay type: functional, cell-based, Homo sapiens; conditions: read-out: IC50
tsA201 [24] = test: Displacement of [3H]methyllycaconitine from chimeric alpha-7nAChR Y188A mutant/5-HT3A receptor in tsA201 cells; assay type: cell-based; conditions: Homo sapiens; outline: as §1
[25] = target: T4, Glycine receptor subunit alpha-1 (Homo sapiens, UniProt P23415); test: Antagonist activity at human glycine alpha-1 receptor in HEK293 cells by FMP assay; assay type: functional, cell-based
T4 sequence (P23415 whole entry): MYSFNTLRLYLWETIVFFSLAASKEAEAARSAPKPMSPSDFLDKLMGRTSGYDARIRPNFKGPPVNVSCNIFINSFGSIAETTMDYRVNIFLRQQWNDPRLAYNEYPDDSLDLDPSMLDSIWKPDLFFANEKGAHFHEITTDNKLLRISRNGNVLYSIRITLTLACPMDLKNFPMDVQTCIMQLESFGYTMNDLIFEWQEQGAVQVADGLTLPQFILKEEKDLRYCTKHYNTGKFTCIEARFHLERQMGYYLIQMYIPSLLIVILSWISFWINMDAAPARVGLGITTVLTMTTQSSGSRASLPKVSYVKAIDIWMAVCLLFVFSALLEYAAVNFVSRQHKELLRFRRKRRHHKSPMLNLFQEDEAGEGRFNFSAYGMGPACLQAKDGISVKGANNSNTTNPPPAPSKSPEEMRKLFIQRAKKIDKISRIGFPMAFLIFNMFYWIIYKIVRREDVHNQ

[26] = Displacement of [3H]methyllycaconitine from chimeric alpha-7nAChR Y168A mutant/5HT3A receptor in tsA201 cells; assay type: cell-based, Homo sapiens; outline: as §1
[27] = target: T2, Neuronal acetylcholine receptor subunit alpha-7; test: Displacement of [3H]methyllycaconitine from alpha7 nAChR in tsA201 cells co-expressed with Ric3; assay type: cell-based
Target sequence in this assay (P36544 whole entry): as the sequence (P36544 whole entry) above

[28] = target: T3, 5-hydroxytryptamine receptor 3A; test: Displacement of [3H]GR65630 from human 5HT3A receptor in HEK293 cells; assay type: cell-based
[29] = Displacement of [3H]methyllycaconitine from chimeric alpha-7nAChR S150A mutant/5HT3A receptor in tsA201 cells; assay type: cell-based, Homo sapiens; outline: as §1
tsA201 [30] = test: Displacement of [3H]methyllycaconitine from chimeric alpha-7nAChR Y93A mutant/5HT3A receptor in tsA201 cells; assay type: cell-based; conditions: Homo sapiens; outline: as §1
[31] = target: T2, Neuronal acetylcholine receptor subunit alpha-7; test: Antagonist activity at human alpha-7 nAChR in tsA201 cells coexpressed with Ric3 by FMP assay; assay type: functional, cell-based
Target sequence in this assay (P36544 whole entry): as the sequence (P36544 whole entry) above

[32] = Displacement of [3H]methyllycaconitine from chimeric alpha-7nAChR Y195F mutant/5HT3A receptor in tsA201 cells; assay type: cell-based, Homo sapiens; outline: as §1
[33] = Antagonist activity at human alpha-7 nAChR Y195A mutant coexpressed with human Ric3 in tsA201 cells by FMP assay; assay type: functional, cell-based

C[N+]12CC[C@@H]3[C@@H]4/C(=C\N5c6ccccc6[C@@]67CC[N+]8(C)CC9=CCO[C@H]([C@@H]([C@H]56)[C@H]9C[C@@H]78)N4c4ccccc4)[C@@H](C[C@@H]31)/C(=C\CO)C2.[I-].[I-] (some centres undefined)
Ki [1]: 3100 nM | pKi [1]: 5.51 | Ki [2]: 690 nM | pKi [2]: 6.16 | Ki [3]: > 100000 nM | pKi ([3]; hek293): < 4 | pKi ([4]; hek293): < 4 | Ki ([4]; read-out: Ki): > 100000 nM | Ki [5]: 1400 nM | pKi [5]: 5.86 | Ki [6]: 2200 nM | pKi [6]: 5.66 | Ki [7]: 6200 nM | pKi [7]: 5.21 | Ki [8]: 1300 nM | pKi [8]: 5.87 | Activity (tsA201 [9]): inactive | IC50 (cells; read-out: IC50): > 100000 nM | IC50 (cells; read-out: pIC50 (converted)): > 100000 nM | IC50 ([10]; read-out: IC50): 4700 nM | IC50 ([10]; read-out: pIC50 (converted)): 4680 nM | Ki [11]: 30000 nM | IC50 ([12]; read-out: IC50): 6600 nM | IC50 ([12]; read-out: pIC50 (converted)): 6610 nM | IC50 ([13]; read-out: IC50): 8900 nM | IC50 ([13]; read-out: pIC50 (converted)): 8910 nM | Ki [14]: 740 nM | pKi [14]: 6.13 | Activity (tsA201 [15]): inactive | Ki [16]: 1000 nM | pKi [16]: 5.98 | IC50 [17]: 1400 nM and 1380 nM | Activity (tsA201 [18]): inactive | Ki [19]: 970 nM | pKi [19]: 6.01 | Ki ([20]; read-out: Ki): 980 nM | Ki ([20]; read-out: pKi (converted)): 1000 nM | IC50 [21]: 4200 nM | Ki [22]: 890 nM | pKi [22]: 6.05 | IC50 [23]: 30000 nM | Activity (tsA201 [24]): inactive | IC50 [25]: > 100000 nM | pIC50 ([25]; hek293): < 4 | Ki [26]: 1300 nM | pKi [26]: 5.89 | Ki ([27]; read-out: Ki): 620 nM | Ki ([27]; read-out: pKi (converted)): 631 nM | Ki [28]: 5900 nM | Ki [29]: 720 nM | pKi [29]: 6.14 | Activity (tsA201 [30]): inactive | IC50 ([31]; read-out: IC50): 2100 nM | IC50 ([31]; read-out: pIC50 (converted)): 2090 nM | Ki [32]: 1300 nM | pKi [32]: 5.9 | IC50 ([33]; read-out: IC50): 7100 nM | IC50 ([33]; read-out: pIC50 (converted)): 7080 nM

CCN1C[C@]2(COC(=O)c3ccccc3N3C(=O)C[C@H](C)C3=O)CC[C@H](OC)[C@@]34[C@@H]5C[C@H]6[C@H](OC)[C@@H]5[C@](O)(C[C@@H]6OC)[C@](O)([C@@H](OC)[C@H]23)[C@@H]14 [METHYLLYCACONITINE]
Ki [1]: 24 nM | pKi [1]: 7.62 | Ki [2]: 4.5 nM | pKi [2]: 8.35 | Ki [5]: 3.5 nM | pKi [5]: 8.45 | Ki [6]: 5.5 nM | pKi [6]: 8.26 | Ki [7]: 13 nM | pKi [7]: 7.89 | Ki [8]: 3.2 nM | pKi [8]: 8.42 | Activity (tsA201 [9]): inactive | IC50 ([10]; read-out: IC50): 1800 nM | IC50 ([10]; read-out: pIC50 (converted)): 1820 nM | IC50 ([12]; read-out: IC50): 10000 nM | IC50 ([12]; read-out: pIC50 (converted)): 31600 nM | IC50 ([13]; read-out: IC50): 89 nM | IC50 ([13]; read-out: pIC50 (converted)): 10000 nM | Ki [14]: 4.3 nM | pKi [14]: 8.37 | Activity (tsA201 [15]): inactive | Ki [16]: 2.5 nM | pKi [16]: 8.6 | IC50 [17]: 8.3 nM and 8.32 nM | Activity (tsA201 [18]): inactive | Ki [19]: 1.6 nM | pKi [19]: 8.79 | Ki ([20]; read-out: Ki): 1.1 nM | Ki ([20]; read-out: pKi (converted)): 1 nM | Ki [22]: 3.9 nM | pKi [22]: 8.41 | Activity (tsA201 [24]): inactive | Ki [26]: 1.9 nM | pKi [26]: 8.71 | Ki ([27]; read-out: Ki): 6.1 nM | Ki ([27]; read-out: pKi (converted)): 6.31 nM | Ki [29]: 3.5 nM | pKi [29]: 8.45 | Activity (tsA201 [30]): inactive | IC50 ([31]; read-out: IC50): 8.3 nM | IC50 ([31]; read-out: pIC50 (converted)): 8.32 nM | Ki [32]: 1.7 nM | pKi [32]: 8.78 | IC50 ([33]; read-out: IC50): 320 nM | IC50 ([33]; read-out: pIC50 (converted)): 324 nM
